Measured values reported in article PMC10947042 (Chemmedchem, 2022).

Key:
HER14 cells = assay: Receptor-mediated endocytosis assay, HER14 cells; assay type: cell-based
In short: (§1)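 Cells grown in DMEM/10 % FCS, then serum‑free DMEM for 16 h. Compound added 30 min (final DMSO ≤1 %), then Tfn‑TxR (final 5.0 μg/mL) or EGF‑TxR (final 1.0 μg/mL) as applicable, 10 min at 37 °C. Surface ligand stripped with ice‑cold acid wash (pH 2.8), 4 % PFA fix, DAPI stain, fluorescence microscopy. Quantified as integrated intensity per cell, % of vehicle control.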

Swiss 3T3 cells = assay: Receptor-mediated endocytosis assay, Swiss 3T3 cells; assay type: cell-based
In short: as §1

HeLa cells = assay: Receptor-mediated endocytosis assay, HeLa cells; assay type: cell-based
In short: as §1

B104 cells = assay: Receptor-mediated endocytosis assay, B104 cells; assay type: cell-based
In short: as §1

[1] = Rat blood plasma stability; assay type: in vitro ADME; conditions: 5 % rat blood plasma, Figure 3E
B35 cells = assay: Receptor-mediated endocytosis assay, B35 cells; assay type: cell-based
In short: as §1

A431 cells = assay: Receptor-mediated endocytosis assay, A431 cells; assay type: cell-based; conditions: 30 μM, data not shown
[2] = Solubility in the buffer solution; assay type: physicochemical
dynamin I [3] = assay: Malachite Green GTPase assay, dynamin I; assay type: biochemical, sheep; conditions: increasing GTP or phospholipid (PS) concentration, Figure 2
In short: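 GTP 0.3 mM, PS liposomes ~4 μg/ml (GTP or PS varied). Compound present; 30 min, 37 °C; EDTA stop; malachite green A650 against phosphate standard. Basal subtracted; Michaelis‑Menten and Lineweaver‑Burk fits.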

dyn II = conditions: read-out: dyn II IC50; cited from earlier work
dynamin I [4] = conditions: read-out: IC50 for dynamin I inhibition; in vitro dynamin I GTPase; cited from earlier work
COS7 cells = assay: Receptor-mediated endocytosis assay, COS7 cells; assay type: cell-based; conditions: at up to 300 μM
In short: as §1

SMILES: CCC(=O)Oc1ccc(C=C(C#N)C(=O)NCCCNC(=O)C(C#N)=Cc2ccc(OC(=O)CC)c(OC(=O)CC)c2)cc1OC(=O)CC [Compound 4, Propionic acid 5‐(2‐{3‐[3‐(3,4‐bis‐propionyloxyphenyl)‐2‐cyanoacryloylamino]propylcarbamoyl}‐2‐cyanovinyl)‐2‐propionyloxyphenyl ester]
- transferrin and EGF uptake (where applicable) (HER14 cells; 30 μM, data not shown): inhibited transferrin and EGF uptake
- transferrin and EGF uptake (where applicable) (Swiss 3T3 cells; 30 μM, data not shown): inhibited transferrin and EGF uptake
- effect on EGF‐TxR uptake (CME) (HeLa cells; 30 μM): marked reduction in CME
- transferrin and EGF uptake (where applicable) (B104 cells; 30 μM, data not shown): inhibited transferrin and EGF uptake
- time until hydrolysis was complete [1]: ≈ 60 min
- transferrin and EGF uptake (where applicable) (B35 cells; 30 μM, data not shown): inhibited transferrin and EGF uptake
- transferrin and EGF uptake (where applicable) (A431 cells): inhibited transferrin and EGF uptake

SMILES: CC(C)(C)C(=O)Oc1ccc(C=C(C#N)C(=O)NCCCNC(=O)C(C#N)=Cc2ccc(OC(=O)C(C)(C)C)c(OC(=O)C(C)(C)C)c2)cc1OC(=O)C(C)(C)C [Compound 9, 2,2‐Dimethylpropionic acid 5‐[2‐(3‐{3‐[3,4‐bis‐(2,2‐dimethylpropionyloxy)phenyl]‐2‐cyanoacryloylamino}propylcarbamoyl)‐2‐cyanovinyl]‐2‐(2,2‐dimethylpropionyloxy)phenyl ester]
- solubility in the buffer solution / under physiological conditions [2]: insoluble

SMILES: CC(=O)Oc1ccc(C=C(C#N)C(=O)NCCCNC(=O)C(C#N)=Cc2ccc(OC(C)=O)c(OC(C)=O)c2)cc1OC(C)=O [Compound 3, Acetic acid 2‐acetoxy‐5‐(2‐cyano‐2‐{3‐[2‐cyano‐3‐(3,4‐diacetoxyphenyl)acryloylamino]propylcarbamoyl}vinyl)phenyl ester]
- solubility in the buffer solution / under physiological conditions [2]: insoluble

SMILES: N#CC(=Cc1ccc(O)c(O)c1)C(=O)NCCCNC(=O)C(C#N)=Cc1ccc(O)c(O)c1 [Compound 2, 2‐Cyano‐N‐{3‐[2‐cyano‐3‐(3,4‐dihydroxyphenyl)acryloylamino]propyl}‐3‐(3,4‐dihydroxyphenyl)acrylamide]
- endocytosis block (HER14 cells; 100 μM, not shown): essentially complete
- endocytosis block (TxR‐Tfn uptake) (Swiss 3T3 cells; 100 μM): essentially complete
- effect on EGF‐TxR uptake (CME) (HeLa cells; 100 μM): no effect on CME
- endocytosis block (HeLa cells; at up to 300 μM): largely ineffective
- mode of dynamin inhibition (dynamin I [3]): non‐GTP and non‐lipid dependent manner
- endocytosis block (B104 cells; 100 μM, not shown): essentially complete
- IC50 (dyn II): 500 nM
- IC50 (dynamin I [4]): 1700 ± 2000 nM
- endocytosis block (B35 cells; at up to 300 μM): largely ineffective
- endocytosis block (COS7 cells): largely ineffective

SMILES: CCCCCC(=O)Oc1ccc(C=C(C#N)C(=O)NCCCNC(=O)C(C#N)=Cc2ccc(OC(=O)CCCCC)c(OC(=O)CCCCC)c2)cc1OC(=O)CCCCC [Compound 8, Hexanoic acid 5‐(2‐{3‐[3‐(3,4‐bis‐hexanoyloxyphenyl)‐2‐cyanoacryloylamino]‐propylcarbamoyl}‐2‐cyanovinyl)‐2‐hexanoyloxyphenyl ester]
- solubility in the buffer solution / under physiological conditions [2]: insoluble
